# Bioassay records (PubChem)
# SMARCA2 act – activators of SMARCA2 function. MG213 cells, MMTV-luciferase reporter, dexamethasone, overnight. activation, % at 9.1 µM. 370,000 compounds, 1% hits. AID 652017; in the data active = activation above about 7.8%;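 also: 0% = vehicle wells and 100% = reference activator wells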
# NR2E3 ag-1 – NR2E3 (human) agonism; Q9Y5X4; GST-NR2E3/biotin-RetCOR TR-FRET, 1536-well; inhibition of corepressor binding, % at 4.78 µM; 320,000 compounds, 0.12% hits;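 active = percent inhibition above the cutoff of mean plus 3 SD of all tested compounds, set per screening campaign, cut at about 20% in these data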;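 also: 0% = DMSO wells and 100% = biotin wells as full block of FRET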
#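 System: GST-NR2E3 and biotin-RetCOR proteins; probe or stimulus: 7 nM biotin-RetCOR; doses: compound at 4.8 µM, single dose; schedule: Compound–protein incubation for 5 h at 4 °C; detection: time-resolved FRET; read-out: percent inhibition; controls: biotin wells as high control, 0.6% DMSO wells as low control; format: 1536-well plates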
# NR2E3 ag-2 – human photoreceptor-specific nuclear receptor agonism; AID 602229; CHO-S Gal4-NCOR/VP16-NR2E3 two-hybrid, luciferase; 360,000 compounds, 0.35% hits; Q9Y5X4; inhibition of corepressor binding, % at 3.98 µM;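 active = inhibition above the mean of all tested compounds plus 3 SD, cut at about 70% in these data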;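 also: 0% = DMSO with NR2E3 transfected cells and 100% = cells lacking NR2E3 construct; higher means lower luciferase signal from less NR2E3 corepressor binding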
# NR2F2 inh – NR2F2 (human) inhibition, primary screen. P24468. HEK293T NGFI-A luciferase reporter, luminescence. inhibition, % at 8.6 µM. 370,000 compounds, 0.7% hits. AID 686940;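 active = inhibition above a per-plate cutoff, mean inhibition of test wells between control levels plus 3 SD, cut at about 38% in these data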;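 also: cells cotransfected with COUP-TFII expression vector driving the NGFI-A reporter; 0% = median of COUP-TF2 test wells and 100% = reporter-only cells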
# Target sequence (P24468 whole entry, looked up): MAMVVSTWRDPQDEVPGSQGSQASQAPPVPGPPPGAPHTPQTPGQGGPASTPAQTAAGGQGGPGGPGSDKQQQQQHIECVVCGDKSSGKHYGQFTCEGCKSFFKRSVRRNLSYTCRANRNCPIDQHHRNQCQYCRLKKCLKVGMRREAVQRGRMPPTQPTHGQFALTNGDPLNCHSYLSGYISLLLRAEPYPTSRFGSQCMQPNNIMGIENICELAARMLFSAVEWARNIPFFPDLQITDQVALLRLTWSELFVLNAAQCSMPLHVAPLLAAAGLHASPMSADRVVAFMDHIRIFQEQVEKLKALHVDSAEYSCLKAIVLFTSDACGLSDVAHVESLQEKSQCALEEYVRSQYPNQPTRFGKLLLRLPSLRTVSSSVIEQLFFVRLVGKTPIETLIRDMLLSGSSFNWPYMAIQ
# GalR3 antag – blocks the human galanin receptor 3; HEK293 GalR3-CNG cAMP membrane potential fluorescence; galR3 body fused to GalR1 C-terminus; AID 651719; 360,000 compounds, 0.44% hits; O60755; inhibition, % at 3 µM;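 active = inhibition above the screen-wide average plus 3 SD, cut at about 13% in these data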;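 also: forskolin and galanin both at EC90 stimulate the cells; cAMP rise reported by CNG channel membrane potential dye signal; 0% = forskolin plus galanin with DMSO and 100% = forskolin alone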
# NR2E3 ag conf – confirmation of human NR2E3 agonists | shares compounds with NR2E3 ag-2 | CHO-S mammalian two-hybrid NR2E3-NCOR, luciferase luminescence | inhibition, % at 3.98 µM | 2,300 compounds, 51% hits | AID 624378;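 active = average inhibition above a cutoff equal to the mean inhibition of all tested compounds plus one SD, cut at about 70% in these data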;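 also: 0% = DMSO in NR2E3 cells and 100% = DMSO in cells lacking NR2E3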
# VP16 counter – GAL4-VP16 reporter inhibition in NR2E3 agonist counterscreen | shares compounds with NR2E3 ag-2 | CHO-S GAL4-VP16 luciferase reporter, luminescence | inhibition, % at 3.98 µM | 2,300 compounds, 29% hits | AID 624379;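 active = mean inhibition above a cutoff equal to the average over all tested compounds plus one standard deviation, cut at about 70% in these data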;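 also: luciferase from a UAS reporter driven by GAL4-VP16 transactivation; 0% = DMSO with VP16-transfected cells and 100% = DMSO with cells lacking VP16; higher means less reporter light so more repression of VP16 activity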
# Starred values were filed as active, the others as inactive; · = not tested or not shown. A selection: hits, their analogues and other compounds. The true share with any hit is near 2.2%.
SMILES,SMARCA2 act,NR2E3 ag-1,NR2E3 ag-2,NR2F2 inh,GalR3 antag,NR2E3 ag conf,VP16 counter
CCn1c2c(c(=N)c3ccccc31)CCC2,-8,1,0,7,-2,·,·
O=C(CSc1nnnn1-c1ccccc1)Nc1nsc(-c2ccc(Cl)cc2)n1,-1,-135,70,14,-4,98*,38
CCSc1n[nH]c2nc3c(c(=O)n12)C1(CCCC1)Cc1ccccc1-3,-6,2,-2,-13,-5,·,·
Cc1ccn2c(NC3CCCC3)c(-c3ccccn3)nc2c1,1,-1,69,-7,-1,9,-42
CC(C)C[C@@H](CN1CCC[C@@H]1CN1C(=S)NC[C@@H]1Cc1ccc(O)cc1)N1C[C@H](Cc2ccccc2)N(CCc2ccccc2)C1=S,·,·,53,·,·,-3,25
C[C@H]1CCC/C=C/[C@@H]2C[C@H](O)C[C@H]2[C@H](O)[C@H](S(=O)c2ccc(O)cc2)CC(=O)O1 (some centres undefined),-8,·,78*,51*,-4,91*,47
CC(C)C[C@H]1COc2cccc(F)c2S(=O)(=O)N1Cc1cn(Cc2ccc(Cl)cc2)nn1,-3,·,·,2,·,·,·
CSc1nc2ccc(S(=O)(=O)NC3CCCCC3)cc2s1,-1,5,50,11,-4,21,30
Cc1ccc2sc(N3CCN(C(=O)C4=COCCO4)CC3)nc2c1C,-2,-1,59,-18,-2,60,38
O=C(CN1CCCc2ccccc21)NCc1ccccc1F,-1,·,·,0,·,·,·
O=C(NCCc1ccccc1)OCc1cn(-c2cccc(F)c2F)nn1,-3,·,·,-13,·,·,·
COc1cc2c(OC(C)=O)c3c(c(-c4ccc5c(c4)OCO5)c2cc1OC)C(=O)OC3,-1,2,81*,-4,-7,98*,31
O=C(NCC1CCN(Cc2ccc(F)cc2)CC1)C1CCCN(c2ncnc3c2nc2n3CCCCC2)C1 (centres undefined),-1,-2,9,14,-5,·,·
CC(=O)N1CCN(S(=O)(=O)c2cccc(C(=O)OCc3ccc(C(C)(C)C)cc3)c2)CC1,-7,·,73*,26,-7,78*,76*
CCOc1ccc(-n2c(COc3ccccc3)nnc2SCC(=O)Nc2ccc(OCc3ccccc3)cc2)cc1,-1,·,·,3,·,·,·
Cc1ccc(OCCNS(=O)(=O)c2ccc(N3CCCC3=O)cc2)cc1,-3,2,61,7,-6,86*,72*
CC(C)N1CCCCC(NC(=O)c2c(F)cccc2F)C1=O (centres undefined),-1,·,·,9,·,·,·
COc1ccc(C(=O)/C=C/c2ccc(OC)cc2OC)c(O)c1,3,3,-32,-8,-5,·,·
COc1ccc(C(=O)NC(C)c2nc3ccccc3n2C)cc1OC (centres undefined),2,0,-6,-1,-2,·,·
CC(C)(C)c1ccc(-n2ncc3c2CCCC3NC(=O)CCN2CCCO2)cc1 (centres undefined),0,1,66,25,2,-9,41
CC(=O)c1cc(-c2cc(C(F)(F)F)cc(C(F)(F)F)c2)c(=O)n2c1CCC2,0,·,·,9,·,·,·
CCc1ccc([C@@H]2CC=C(C(=O)O)[C@H](c3ccc(C(C)(C)C)cc3)N2S(=O)(=O)c2ccc(C)cc2)cc1,-2,·,93*,-3,-10,96*,62
COc1ccc(S[C@]2(C(=O)N3CCN(C(C)=O)CC3)CC(=O)N(S(=O)(=O)c3ccc(F)cc3)[C@@H]2c2ccc(OC)cc2)cc1,-2,·,·,16,·,·,·
CSc1nc2ccc(NS(=O)(=O)c3ccc4c(c3)OCCO4)cc2s1,0,2,76*,19,-2,91*,82*
O=C(CSc1ncccn1)Nc1ccc2c(c1)OCO2,-1,·,-16,-6,-5,·,·
O=C1NC[C@H](c2ccccc2)OC(=O)[C@@H](Cc2ccc(F)cc2)CC/C=C/C[C@H]1CC(=O)N(CCO)Cc1ccccc1,1,·,49,19,-8,37,31
COC(=O)c1ccc(S(=O)(=O)N2CCC(NC(=O)COc3ccc(F)cc3)CC2)cc1,0,·,·,-12,·,·,·
COc1cc(C(=O)NCc2cccnc2)ccc1OCC(=O)Nc1cccc(C(F)(F)F)c1,-4,5,8,30,-6,·,·
